Bioassay records: PubChem BioAssay, several laboratories
Shown are actives, neighbours in structure and some others; about 1.9% of the full set was active somewhere.
CaV13 FRET inh – Primary screen for inhibitors of IQ motif and Ca2+-dependent inactivation inhibitor domain binding in CACNA1D, Förster resonance energy transfer in living cells, … | HEK cells, CFP/YFP FRET ICDI-IQ, plate reader, 10 min; percent FRET-ratio fall versus neutral wells | inhibition, % at 12.3 µM | 340,000 compounds, 0.098% hits;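 active = mean replicate inhibition of at least 30% and at least 1% of replicates passing that level; inconclusive = only one of the two criteria is met; inactive = neither criterion is met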
Runt-CBFb FRET – Runt domain-CBFb interaction inhibition. Q01196+Q13951. Cerulean-Runt/Venus-CBFb FRET ratio 530/480, 1 h. inhibition, % at 20 µM. 220,000 compounds, 0.46% hits. AID 1496;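 active = inhibition over about 50% at 20 µM in the single-dose screen, limit read from the data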
Target sequence (Q01196 whole entry, looked up, the tested form may be a part): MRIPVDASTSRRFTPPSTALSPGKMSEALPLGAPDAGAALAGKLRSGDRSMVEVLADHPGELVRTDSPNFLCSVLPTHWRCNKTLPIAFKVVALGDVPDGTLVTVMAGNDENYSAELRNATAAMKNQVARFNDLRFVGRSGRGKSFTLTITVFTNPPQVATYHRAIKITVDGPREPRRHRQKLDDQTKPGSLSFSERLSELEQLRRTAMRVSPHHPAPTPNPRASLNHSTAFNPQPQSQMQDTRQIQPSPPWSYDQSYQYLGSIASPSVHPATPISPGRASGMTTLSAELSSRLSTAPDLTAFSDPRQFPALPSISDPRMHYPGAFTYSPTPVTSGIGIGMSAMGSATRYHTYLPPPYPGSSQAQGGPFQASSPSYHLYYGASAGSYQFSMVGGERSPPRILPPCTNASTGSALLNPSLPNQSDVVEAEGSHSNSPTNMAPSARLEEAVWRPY
Target sequence (Q13951 whole entry, looked up, the tested form may be a part): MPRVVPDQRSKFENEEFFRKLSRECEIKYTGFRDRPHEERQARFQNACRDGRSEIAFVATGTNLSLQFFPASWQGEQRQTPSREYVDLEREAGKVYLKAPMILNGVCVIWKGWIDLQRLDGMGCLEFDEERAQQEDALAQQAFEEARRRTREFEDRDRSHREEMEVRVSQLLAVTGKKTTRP
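Reagent – Venus-CBFb binding partner, 100 nM · Assay system – Cerulean-tagged RUNX1 Runt domain (FRET donor) fusion protein · Input – 100 nM per protein · Incubation – two 1 h room-temperature incubations shielded from light · Measured by – FRET fluorescence · Medium – Tris buffer pH 7.5 with salts and BSA · Benchmarks – unlabeled CBFb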
HDAC3 inhib – blocks human histone deacetylase 3; recombinant HDAC3, fluorogenic peptide/trypsin coupled, fluorescence; O15379; inhibition, % at 8.3 µM; 320,000 compounds, 0.15% hits; in the data active = inhibition above about 26%, passing the limit was not always enough; inconclusive = no clear call, values can overlap the other calls
Runt-SMMHC FRET – Runt domain-CBFb-SMMHC interaction inhibition; Cerulean-Runt/Venus-CBFb-SMMHC FRET ratio 530/480, 1 h; Q01196+Q13951; 220,000 compounds, 0.74% hits; AID 1434; inhibition, % at 20 µM;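 active = mean inhibition across duplicate retests at 20 µM reaching about 50%, limit read from the data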;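 note: inhibitors lower the FRET ratio by blocking Runt binding to CBFb-SMMHC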
RanGTP-Impb inh – inhibitors of RanGTP-importin-beta interaction, primary screen, biochemical, FRET, CFP-Ran, YFP-importin-beta, homogeneous. inhibition, % (concentration not given with the values). AID 2216. 300,000 compounds, 1.1% hits. cell-free CFP-Ran/YFP-importin-beta FRET ratio;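 active = more than half of the replicate wells show a fall in the fluorescence ratio signal beyond about 16%, limit read from the data, passing the limit was not always enough; inconclusive = exactly half of the replicate wells pass the set limit; inactive = fewer than half of replicates pass the limit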
LANA-H2B inh – blocks KSHV LANA binding to histone H2A/H2B; Q9QR71; cell-free LANA-H2A/H2B peptide, fluorescence polarization; inhibition, % (concentration not given with the values); 320,000 compounds, 0.6% hits; AID 2629; in the data active = inhibition mostly above about 10%, no sharp cut-off; inactive = mostly below about 6.7%
Each line names hits and unclear results; the compound was inactive in the other large screens; ! = a repeat was not active.

O=S(=O)(NCCCCCNS(=O)(=O)c1ccccc1)c1ccccc1	LANA-H2B inh 16! (no result: CaV13 FRET inh)
Cc1cc(C)c2cc(C#N)c(N3CCCC3)nc2c1	none (no result: RanGTP-Impb inh)
COc1ccc(Cl)cc1C(=O)NNC(=O)c1cccc([N+](=O)[O-])c1	LANA-H2B inh 156.1
COC(=O)/C(C#N)=C/c1c(N2CCN(c3ccccc3)CC2)nc2c(C)cccn2c1=O	none (no result: Runt-CBFb FRET, HDAC3 inhib, Runt-SMMHC FRET, LANA-H2B inh)
CSc1nc(-c2ccccc2)cn1-c1ccc(NC(C)=O)cc1	LANA-H2B inh 37
CCN(CC)CCCNC(=O)C1CCC(=O)N(c2ccc(OC)cc2)C1c1ccc(F)cc1 (stereo not given)	RanGTP-Impb inh 54
C=CC[C@@H](CC(=O)N(CCO)Cc1ccccc1)C(=O)N[C@@H](COC(=O)[C@H](CC=C)CC(=O)OC(C)(C)C)Cc1c[nH]c2ccccc12	HDAC3 inhib 33 (no result: Runt-CBFb FRET, Runt-SMMHC FRET, RanGTP-Impb inh)
C=CC[C@@H](CC(=O)N(CCO)Cc1ccccc1)C(=O)N[C@H](COC(=O)[C@@H](CC=C)CC(=O)OC(C)(C)C)Cc1ccccc1	none (no result: Runt-CBFb FRET, HDAC3 inhib, Runt-SMMHC FRET, RanGTP-Impb inh, LANA-H2B inh)
N#CC(C(=O)OC1CCCCC1)c1nc2ccccc2nc1N1CCCCC1 (stereo not given)	RanGTP-Impb inh 16.7 (no result: HDAC3 inhib, LANA-H2B inh)
CCOc1ccc(-c2c(C(=O)N/N=C/c3cccc(Br)c3)nnn2-c2nonc2N)cc1	LANA-H2B inh 20 (no result: Runt-CBFb FRET, Runt-SMMHC FRET)
COCc1ccc(C(=O)N2CCCC(Nc3ccc(F)c(F)c3)C2)s1 (stereo not given)	LANA-H2B inh 95 (no result: Runt-CBFb FRET, Runt-SMMHC FRET)
COc1cccc(CN2CCC(Oc3ccc(C(=O)NCc4ccccn4)cc3)CC2)c1	none (no result: Runt-CBFb FRET, Runt-SMMHC FRET)
CC(=O)c1ccc(N2CCN(C(=O)/C=C/c3ccc(S(=O)(=O)NCc4ccco4)cc3)CC2)cc1	none
O=C(O)CCC(=O)N1CCN(c2nc(-c3ccccc3)c3ccccc3n2)CC1	none (no result: Runt-CBFb FRET, Runt-SMMHC FRET)
FC(F)(F)c1ccccc1/C=N/N1CCN(Cc2ccccc2)CC1	none
CCOC(=O)c1c(N)n(C2CC(C)(C)NC(C)(C)C2)c2nc3ccccc3nc12	Runt-SMMHC FRET 94, RanGTP-Impb inh inconclusive (no result: CaV13 FRET inh)
CCC12CCCN3CCc4c(n(c5ccccc45)C(O)(C(=O)OC)C1)C32 (stereo not given)	RanGTP-Impb inh 114 (no result: CaV13 FRET inh)
CCOC(=O)CSCc1c(C#N)c2ccccc2n1C	none (no result: CaV13 FRET inh, RanGTP-Impb inh)
CCOc1ccc(CCn2c(-c3ccco3)nc3ccccc3c2=O)cc1OCC	LANA-H2B inh 10.8
CC(=O)Oc1cccc(N2C(=O)c3ccc(C(=O)Nc4c[nH]c(=O)[nH]c4=O)cc3C2=O)c1	none (no result: CaV13 FRET inh)
Cc1ccc(-c2nc3sc(C(N)=O)c(N)c3c3c2CCCC3)cc1	none
CCCOc1ccc([C@@H]2C3CN(C(=O)OCC)CC=C3C(C#N)=C(N)C2(C#N)C#N)cc1OC (stereo not given in full)	none
Cc1nonc1NC(=O)CSc1nnc(-c2ccoc2C)n1C	none
O=C(Oc1ccc([N+](=O)[O-])cc1)c1cccnc1	HDAC3 inhib 32
CCC(C)[C@H](NC(=O)N1CCCCC1)C(=O)OC (stereo not given in full)	RanGTP-Impb inh 23.1
Cc1cc(OCc2ccc(C(=O)n3cccn3)o2)ccc1Cl	RanGTP-Impb inh 66.5 (no result: CaV13 FRET inh)
CC(OC(=O)C1COc2ccccc2O1)C(=O)c1ccccc1 (stereo not given)	none (no result: Runt-CBFb FRET, HDAC3 inhib, Runt-SMMHC FRET, RanGTP-Impb inh, LANA-H2B inh)
COC1CCN(Cc2c(C(=O)N3CCN(C4CCCCC4)CC3)nc3ccccn23)CC1	RanGTP-Impb inh 103.9 (no result: CaV13 FRET inh, Runt-CBFb FRET, Runt-SMMHC FRET)
Cc1ccc(SCc2nc(N)nc(Nc3ccccc3C)n2)cc1C	none
COc1ccc(-n2c(NC(=O)c3ccco3)c(C#N)c3nc4ccccc4nc32)cc1	RanGTP-Impb inh 128
Cc1ccc([C@H]2C[C@H](O)[C@@H](n3cc(-c4ccc(F)cc4)nn3)CN2C(=O)c2cccs2)cc1	none (no result: Runt-CBFb FRET, HDAC3 inhib, Runt-SMMHC FRET, RanGTP-Impb inh, LANA-H2B inh)
C[C@H](CO)N1C[C@H](C)[C@H](CN(C)S(=O)(=O)c2cccs2)Oc2ccc(NC(=O)Nc3ccc4c(c3)OCO4)cc2CC1=O	none (no result: Runt-CBFb FRET, Runt-SMMHC FRET, RanGTP-Impb inh)
CC(C)C(=O)NNC(=O)c1csc(-c2cccs2)n1	none
